Experimental findings from ChEMBL document CHEMBL3351600, “Sulfur, selenium and tellurium pseudopeptides: synthesis and biological evaluation” (Bioorg Med Chem, 2014) are described below.

Each structure is given as a SMILES string.

Series [1] in a line: Lipophilicity, log K of the compound by HPLC analysis.
The next series concerns Pseudomonas aeruginosa. In words: Antimicrobial activity against Pseudomonas aeruginosa assessed as inhibition at 20 ug/6 mm disk after 1 to 2 days by agar diffusion assay. The series is classed as functional. The method in brief:
(§1)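 Standard agar diffusion: 6-mm paper disks loaded with 20 µg of compound were placed on inoculated plates. Inhibition-zone diameter (mm) was read after 1 and 2 days of growth.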
(A growth-free zone around the sample is the usual read-out of agar diffusion tests.)

Series [2] in a line: Cytotoxicity against human fibroblasts assessed as cell viability after 24 hrs incubation by MTT assay. The series is classed as cell-based. The conditions noted are these: Fibroblast. The method in brief: (§2)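 Cell lines came from DSMZ; primary human fibroblasts served as non-cancer controls. Cells were grown in medium with 10% FCS, seeded at 50,000 cells/ml, and grown 2 days at 37 °C, 10% CO2. Serial dilutions were then added for 24 h. MTT (final 0.5 mg/ml) was added for 2 h. Formazan was pelleted, PBS-washed, dissolved in isopropanol/0.4% HCl and read at 590 nm. Two parallel experiments were run. IC50 was taken as the concentration giving 50% of untreated-control absorbance.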
On the technique in general: Tetrazolium assays rely on reduction of a dye to a coloured formazan, in cell work by metabolically active cells.

A further series relates to Klebsiella pneumoniae. In words: Antimicrobial activity against Klebsiella pneumoniae assessed as inhibition at 20 ug/6 mm disk after 1 to 2 days by agar diffusion assay. It counts as functional. The method in brief: as §1
The test system of the next series is Micrococcus luteus. In words: Antimicrobial activity against Micrococcus luteus assessed as inhibition at 20 ug/6 mm disk after 1 to 2 days by agar diffusion assay. It counts as functional. The method in brief:
as §1

The test system of the next series is Saccharomyces cerevisiae. In words: Antimicrobial activity against Saccharomyces cerevisiae assessed as inhibition at 20 ug/6 mm disk after 1 to 2 days by agar diffusion assay. The series is classed as functional. In a few lines: as §1
The next series concerns Escherichia coli. The experiment in a line: Antimicrobial activity against Escherichia coli tolC assessed as inhibition at 20 ug/6 mm disk after 1 to 2 days by agar diffusion assay. The series is classed as functional. In a few lines:
as §1

Another series relates to MCF7. The experiment in a line: Cytotoxicity against human MCF7 cells assessed as cell viability after 24 hrs incubation by MTT assay. The series is classed as functional, cell-based. The conditions noted are these: MCF7, 24 h. The method in brief: as §2
A short description of series [3]: Octanol-water partition coefficient, log P of the compound by HPLC analysis. The series is classed as physicochemical. The method in brief:
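Lipophilicity was measured by reversed-phase HPLC on a Nucleosil C18 column with isocratic water/methanol (3:1) at 0.5 ml/min and UV detection at 230 and 245 nm. Dead time was set with thiourea (t0 0.728 min). Retention factor was k = (tR − t0)/t0, and log P came from a calibration against at least six reference compounds.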

For another series, the system named is Staphylococcus aureus. The experiment in a line: Antimicrobial activity against Staphylococcus aureus assessed as inhibition at 20 ug/6 mm disk after 1 to 2 days by agar diffusion assay. The series is classed as functional. The method in brief:
as §1

The test system of a further series is Aspergillus niger. In words: Antimicrobial activity against Aspergillus niger assessed as inhibition at 20 ug/6 mm disk after 1 to 2 days by agar diffusion assay. It counts as functional. The method in brief: as §1
The subject of another series is Mycolicibacterium phlei. The experiment in a line: Antimicrobial activity against Mycobacterium phlei assessed as inhibition at 20 ug/6 mm disk after 1 to 2 days by agar diffusion assay. The series is classed as functional. The method in brief:
as §1

The test system of another series is Candida albicans. In words: Antimicrobial activity against Candida albicans assessed as inhibition at 20 ug/6 mm disk after 1 to 2 days by agar diffusion assay. It counts as functional. The method in brief: as §1
A further series concerns A-431. In words: Cytotoxicity against human A431 cells assessed as cell viability after 24 hrs incubation by MTT assay. The following applies: A-431, 24 h. It counts as functional, cell-based. The method in brief:
as §2

Consider `Cc1ccc(C(C)C)c(O)c1` [THYMOL], for which the Retention_time was 1.285 min. Also, in series [1], the “log K” value was -0.12.

As a reminder, the IC50 is the midpoint of a concentration-inhibition curve. A word on the logP: it is a log measure of how a compound divides between an organic and an aqueous phase. The low end stands for a more hydrophilic compound, the high end for a more lipophilic compound. As to `COc1ccc(N(CC(=O)NCCCSc2ccccc2)C(=O)/C=C/c2ccccc2)cc1`, the Retention_time is 2.514 min. The “diameter of the inhibition zone (DIZ)” value in the series on Pseudomonas aeruginosa worked out at 0 mm. The “log K” value in [1] was determined as 0.39. For the same compound, the IC50 in series [2] was at least 100 µM. Moreover, in the series on Klebsiella pneumoniae, the “diameter of the inhibition zone (DIZ)” value was found to be 0 mm. The “diameter of the inhibition zone (DIZ)” value with Micrococcus luteus is reported as 0 mm. The “diameter of the inhibition zone (DIZ)” value with Saccharomyces cerevisiae came out at 0 mm. For the same compound, the “diameter of the inhibition zone (DIZ)” value with Escherichia coli was found to be 0 mm. In addition, the IC50 with MCF7 was at least 100 µM. Besides, in series [3], the logP amounted to 4. For the same compound, the “diameter of the inhibition zone (DIZ)” value in the series on Staphylococcus aureus is 0 mm. Further, the “diameter of the inhibition zone (DIZ)” value in the series on Aspergillus niger worked out at 0 mm. Also, in the series on Mycolicibacterium phlei, the “diameter of the inhibition zone (DIZ)” value is on record as 15 mm. Further, the “diameter of the inhibition zone (DIZ)” value with Candida albicans amounted to 0 mm. Besides, the IC50 with A-431 is at least 100 µM.

The compound `CC(=O)Nc1ccccc1` [ACETANILIDE] displayed a Retention_time of 0.811 min. In series [1], the “log K” value is -0.94.

In turn, `c1ccc2ccccc2c1` returned a Retention_time of 1.894 min. The “log K” value in series [1] amounted to 0.2.

`COc1ccc(N(CC(=O)NCCC[Se]c2ccccc2)C(=O)CCSC2=C(C)C(=O)c3ccccc3C2=O)cc1` showed a Retention_time of 3.297 min. The “diameter of the inhibition zone (DIZ)” value in the series with Pseudomonas aeruginosa is 0 mm. Moreover, the “log K” value in series [1] was 0.55. Moreover, the IC50 in series [2] stood at 24 µM. In addition, the “diameter of the inhibition zone (DIZ)” value in the series with Klebsiella pneumoniae was found to be 0 mm. For the same compound, the “diameter of the inhibition zone (DIZ)” value in the series on Micrococcus luteus was found to be 7 mm. Also, in the series with Saccharomyces cerevisiae, the “diameter of the inhibition zone (DIZ)” value is given as 0 mm. For the same compound, the “diameter of the inhibition zone (DIZ)” value in the series on Escherichia coli amounted to 0 mm. The IC50 in the series with MCF7 was determined as 8 µM. In addition, the logP in series [3] came to 4.23. Besides, in the series with Staphylococcus aureus, the “diameter of the inhibition zone (DIZ)” value worked out at 0 mm. For the same compound, in the series on Aspergillus niger, the “diameter of the inhibition zone (DIZ)” value stood at 0 mm. In addition, the “diameter of the inhibition zone (DIZ)” value with Mycolicibacterium phlei was 0 mm. Further, the “diameter of the inhibition zone (DIZ)” value with Candida albicans is listed as 0 mm. The IC50 in the series on A-431 was found to be 17 µM.

In turn, `c1ccc2c(c1)ccc1ccccc12` registered a Retention_time of 3.615 min. Also, the “log K” value in series [1] came out at 0.6.

`COc1ccc(N(CC(=O)NCCCSc2ccccc2)C(=O)CCSC2=C(C)C(=O)c3ccccc3C2=O)cc1`: the Retention_time is listed as 2.94 min. Also, the “diameter of the inhibition zone (DIZ)” value in the series with Pseudomonas aeruginosa amounted to 0 mm. Further, in series [1], the “log K” value was 0.48. Also, the IC50 in [2] worked out at 26 µM. Besides, the “diameter of the inhibition zone (DIZ)” value in the series with Klebsiella pneumoniae stood at 0 mm. Further, the “diameter of the inhibition zone (DIZ)” value in the series on Micrococcus luteus is 0 mm. Moreover, in the series with Saccharomyces cerevisiae, the “diameter of the inhibition zone (DIZ)” value worked out at 0 mm. The “diameter of the inhibition zone (DIZ)” value in the series on Escherichia coli was 0 mm. Moreover, in the series on MCF7, the IC50 was found to be 16 µM. In [3], this compound registered a logP of 4.2. For the same compound, the “diameter of the inhibition zone (DIZ)” value with Staphylococcus aureus amounted to 0 mm. Also, the “diameter of the inhibition zone (DIZ)” value with Aspergillus niger was 0 mm. The “diameter of the inhibition zone (DIZ)” value in the series with Mycolicibacterium phlei turned out to be 0 mm. The “diameter of the inhibition zone (DIZ)” value in the series on Candida albicans was 0 mm. For the same compound, in the series on A-431, the IC50 was found to be 17 µM.

`COc1ccc(N(CC(=O)NCCC[Se]c2ccccc2)C(=O)CNC(=O)OC(C)(C)C)cc1` had a Retention_time of 1.434 min. Further, in the series on Pseudomonas aeruginosa, the “diameter of the inhibition zone (DIZ)” value is listed as 0 mm. For the same compound, the “log K” value in [1] is given as -0.01. Further, in [2], the IC50 was at least 100 µM. For the same compound, the “diameter of the inhibition zone (DIZ)” value in the series on Klebsiella pneumoniae is 0 mm. In the series on Micrococcus luteus, the “diameter of the inhibition zone (DIZ)” value stood at 0 mm. Moreover, the “diameter of the inhibition zone (DIZ)” value with Saccharomyces cerevisiae turned out to be 0 mm. Moreover, the “diameter of the inhibition zone (DIZ)” value in the series on Escherichia coli worked out at 0 mm. Further, in the series with MCF7, the IC50 was at least 100 µM. In series [3], this compound gave a logP of 3.3. Further, the “diameter of the inhibition zone (DIZ)” value in the series with Staphylococcus aureus is reported as 0 mm. In the series on Aspergillus niger, the “diameter of the inhibition zone (DIZ)” value was 0 mm. In the series with Mycolicibacterium phlei, the “diameter of the inhibition zone (DIZ)” value is 0 mm. Further, the “diameter of the inhibition zone (DIZ)” value in the series with Candida albicans is 0 mm. Besides, the IC50 in the series with A-431 is at least 100 µM.

As for `NC(N)=S` [THIOUREA], the Retention_time amounted to 0.728 min.

On to `c1ccccc1` [BENZENE], for which the “log K” value in [1] is reported as -0.53.

In turn, `Cc1ccccc1` [TOLUENE] displayed a Retention_time of 1.508 min.
